Assay outcomes as filed in PubChem BioAssay.
Rtt109 HAT inh: blocks Candida albicans Rtt109/Vps75 acetyltransferase activity. inhibition, % at 34.9 µM. purified Rtt109/Vps75, ThioGlo CoA-SH fluorescence, 4 h. actives 0.16% (n = 330,000);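 active means inhibition of at least 50% in every replicate; inconclusive means best replicate reaches 50% inhibition but some replicates fall short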
Target sequence (Q5AAJ8 whole entry, looked up): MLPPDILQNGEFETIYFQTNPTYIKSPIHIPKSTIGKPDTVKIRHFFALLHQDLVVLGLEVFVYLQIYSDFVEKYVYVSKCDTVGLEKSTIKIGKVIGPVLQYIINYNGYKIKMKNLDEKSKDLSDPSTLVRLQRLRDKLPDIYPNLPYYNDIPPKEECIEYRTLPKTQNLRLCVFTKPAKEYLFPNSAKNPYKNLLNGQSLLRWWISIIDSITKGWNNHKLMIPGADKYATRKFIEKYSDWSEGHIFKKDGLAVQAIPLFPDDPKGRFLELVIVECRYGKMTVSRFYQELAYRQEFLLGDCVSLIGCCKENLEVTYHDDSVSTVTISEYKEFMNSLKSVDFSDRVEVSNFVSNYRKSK
MLL AF4-AF9 inh: inhibitors of human MLL-AF4/AF9 interaction; P42568; actives 0.47% (n = 350,000); AlphaScreen, biotin-AF4 peptide binding to FLAG-AF9; inhibition, % at 10 µM;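 active means every replicate reaching a set inhibition limit, whatever the replicate mean, cut at about 25% in these data; inconclusive means mean inhibition reaches that limit but some replicates miss it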;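 further: 0% = plate neutral control median and 100% = total signal loss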
miR-122 sensor: inhibitors of miR-122 in Huh7 cells. Huh7 miR-122 Renilla luciferase sensor, 48 h; neutral wells = 0, positive control = 100. activation (reporter increase), % at 12.5 µM. actives 0.3% (n = 340,000). AID 602342;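 active means mean replicate activation score at least 90 and every replicate individually at or above 90; inconclusive means only one of the two criteria met; inactive means neither criterion met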;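 further: higher luciferase means less miR-122 activity so hits act as miR-122 inhibitors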
ERAP1 HTS inh: ERAP1 (human) enzyme inhibition. Q9NZ08. recombinant ERAP1, Leu-AMC fluorescence, 60 min. inhibition, % at 10.7 µM. actives 0.15% (n = 340,000). AID 652197;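 active means mean replicate inhibition of at least 30%, or all replicates individually reaching that 30% level; inactive means mean below 30% and not every replicate reaching it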;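 further: 0% = neutral control wells and 100% = L-leucinethiol positive control wells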
S100A4 inh HTS: inhibitors of human S100A4 binding to myosin IIA peptide; S100A4/TAMRA-MyoIIA peptide fluorescence polarization; inhibition, % at 10.7 µM; actives 0.14% (n = 360,000);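 active means mean inhibition of at least 70% across replicates, with every replicate also reaching that level; inconclusive means mean inhibition reaches 70% but some replicates fall short; inactive means mean inhibition below 70%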
Target sequence (P26447 whole entry, looked up): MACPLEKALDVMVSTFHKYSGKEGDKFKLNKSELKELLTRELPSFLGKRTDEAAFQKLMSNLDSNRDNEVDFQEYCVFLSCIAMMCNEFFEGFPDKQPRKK
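assay system = human S100A4 monomer with TAMRA-labelled myosin IIA peptide | also added = labelled myosin peptide probe, 5 nM | incubation = 5 min between mix addition and reading | control set = DMSO and TFP controls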
The depositor's hits bear a star; ? = inconclusive; nt = no result shown; + = active, no number; [ ] = remark or other dose. In the library only some 0.86% were active in any assay of this set; here they are far more common.

SMILES | Rtt109 HAT inh | MLL AF4-AF9 inh | miR-122 sensor | ERAP1 HTS inh | S100A4 inh HTS
C[C@H](CO)N1C[C@H](C)[C@H](CN(C)C)Oc2cc(C#Cc3cccnc3)ccc2S1(=O)=O | nt | -1.6 | -10.2[16.7 µM] | 1.3 | -10.4
Cc1nc2ccc(S(=O)(=O)Nc3ccccc3C)cc2s1 | -0.3 | 2.3 | 127.5* | 0.4 | -4.6
C=CC(C)n1c(Br)nc2c1c(=O)[nH]c(=O)n2C (stereo unspecified) | -4.5 | nt | 154.3* | nt | nt
CC(c1ccccc1)C1OCC(C[N+]2(C)CCCCC2)O1 (stereo unspecified) | 4.5 | -4.2 | nt | 14.6 | -2.5
CC=Cc1ccc2n(c1=O)C[C@@H]1N[C@H]2[C@H](C(=O)NC2CCCCC2)[C@H]1CO (mixture of isomers) | nt | -2.7 | nt | 2.9 | 81.4*
CC(C)CC#Cc1ccc([C@@H]2[C@H](CO)N3C(=O)CN(C(=O)c4ccccn4)C[C@@H]23)cc1 | nt | 0.4 | nt | 0.2 | 107.2*
CCOC(=O)CSC1=C(C#N)C(c2ccc(C)o2)CC(=O)N1 (stereo unspecified) | 6.2 | 29.8* | 30.8 | -0.3 | -2.8
Cc1ccc(C#N)c(SCc2nnc(-c3ccc(Cl)cc3)o2)n1 | 57.6* | nt | 2.2 | nt | nt
NC(N)=N/N=C/c1ccccc1 | 12.1 | nt | nt | nt | nt
CCOC(=O)c1c(NC(=O)C(NCCN(C)C)c2ccccc2)sc2c1CCCC2 (stereo unspecified) | 27.9 | 28.8* | -6.4 | 7.7 | -2.4
CCOc1cc(-c2sc(Nc3ccc(CC)cc3)n[n+]2-c2ccccc2)ccc1OC | ? | 26.6* | 3.7 | -4.4 | -6.2
CN(C)c1ccc(/C=N/N2CCN(Cc3ccccc3Cl)CC2)cc1 | -6.8 | 30.8* | 0.7 | -0.6 | 1.9
NC(=O)c1csc(-c2ccncc2)n1 | -3.3 | nt | -31.4 | nt | nt
CC1=NOC(=O)/C1=C\c1ccc(-c2ccc(Br)cc2C(=O)O)o1 | 3.0 | -2.9 | -1.2 | 37.6* | 0.9
COc1ccc(NC(=O)c2oc3ccccc3c2CSC)cn1 | -8.5 | -1.6 | 3.5 | -4.7 | 4.4
C[C@H]1CCCCO[C@H](CN(C)C(=O)c2ccccc2)[C@@H](C)CN([C@@H](C)CO)C(=O)c2cc(NC(=O)NC3CCCCC3)ccc2O1 | nt | 0.2 | 2.7[16.7 µM] | -4.0 | 113.9*
Cn1cnc(S(=O)(=O)N[C@@H]2C=C[C@@H](CC(=O)NCC3CC3)O[C@H]2CO)c1 | nt | -2.7 | -2.8[16.7 µM] | 0.4 | 107.9*
Cc1c(O)ccc2c(CN3CCN(CCO)CC3)cc(=O)oc12 | 4.3 | nt | nt | nt | nt
C#CCOCCOCCOCCNc1nc(N2CCN(C(=O)[C@H](CCCCN)n3cc(CN)nn3)CC2)nc(N2CCN(C(=O)[C@H](CCCCN)n3cc([C@@H](N)[C@H](C)CC)nn3)CC2)n1 | 6.2 | 64.2* | -5.5 | -4.1 | -7.8
Cc1ccc(NS(=O)(=O)c2cc(Br)cnc2N)cc1C | 2.0 | -0.5 | 144.2* | -3.2 | -1.4
C[n+]1ccc(C(=O)Nc2ccccc2Cl)cc1 | 3.3 | -3.1 | -1.5 | 102.2* | 31.1
Cc1cc(Cl)c(S(=O)(=O)N2CCCCCC2)cc1OCC(N)=O | -4.4 | nt | 0.7 | nt | nt
C=CC(=O)Nc1cccc(Oc2ccnc(Nc3ccc(N4CCN(C)CC4)cc3)n2)c1 | 4.2 | 70.1* | 1.7 | 12.7 | 2.5
CCOC(=O)C1CCCN(C(=O)c2ccc3nc(-c4ccc(OC)c(OC)c4)c(-c4ccc(OC)c(OC)c4)nc3c2)C1 (stereo unspecified) | 12.4 | -4.4 | -9.6 | 33.8* | 10.9
O=C(Nc1nnc(S(=O)(=O)N2CCOCC2)s1)c1ccccc1 | -7.9 | 47.1* | -0.5 | 4.5 | 1.0
SMILES | Rtt109 HAT inh | MLL AF4-AF9 inh | miR-122 sensor | ERAP1 HTS inh | S100A4 inh HTS
O=C(Cc1ccccc1)N1CC[C@@H]2[C@@H](CO)Nc3ccc(-c4cccc(F)c4)cc3[C@@H]21 | nt | 2.3 | 109.2*[16.7 µM] | -1.8 | -11.0
O=c1c2c(nc3nc(SCc4ccccc4)[nH]n13)CCC2 | -4.2 | nt | 112.2* | nt | nt
C#CCOCCOCCOCCNc1nc(N2CCN(C(=O)[C@H](CCCCN)n3cc([C@@H](N)[C@H](C)CC)nn3)CC2)nc(N2CCN(C(=O)[C@H](CCC(=O)O)n3cc([C@@H](N)CCCCN)nn3)CC2)n1 | -22.4 | 33.6* | -6.9 | 0.3 | 2.6
CO[C@@H]1CN(C)C(=O)c2ccc(NC(=O)Nc3ccc4c(c3)OCO4)cc2OC[C@@H](C)N(C(C)=O)C[C@H]1C | nt | 10.1 | nt | -0.7 | 2.4
C[C@@H]1CN([C@@H](C)CO)C(=O)c2cc(Br)cnc2O[C@H]1CN(C)Cc1ccccn1 | nt | -2.7 | 9.2[16.7 µM] | -1.7 | 2.9
CC1CCCC(NS(=O)(=O)c2cc(Br)cnc2N)C1C (stereo unspecified) | 3.1 | 2.3 | nt | -1.6 | 2.0
C[C@@H]1CN([C@@H](C)CO)C(=O)c2cccc(NS(=O)(=O)c3ccc(F)cc3)c2O[C@@H]1CN(C)Cc1ccc(C(=O)Nc2ccccc2N)cc1 | nt | -5.8 | 94.2*[16.7 µM] | -0.8 | -0.6
Cc1ccc(S(=O)(=O)N[C@H]2C=C[C@@H](CC(=O)O)O[C@@H]2CO)cc1 | nt | -2.7 | nt | 3.6 | 2.9
NC(N)=N/N=C(\N=Nc1ccccc1)c1ccc(Cl)cc1 | -15.2 | 34.7* | 0.6 | -4.3 | 2.1
CNC[C@H]1OCCCC[C@@H](C)Oc2ccc(NC(=O)Nc3c(C)noc3C)cc2C(=O)N([C@H](C)CO)C[C@H]1C | nt | -2.8 | 3.1[16.7 µM] | 6.5 | -55.0
COc1cccc(CNC(=O)C[C@H]2CC[C@@H](NC(=O)C3CCOCC3)[C@@H](CO)O2)c1 | nt | 0.6 | nt | -1.0 | -20.3
Cc1noc(C)c1S(=O)(=O)N(C)C[C@@H]1OCCCC[C@H](C)Oc2ccc(NS(C)(=O)=O)cc2C(=O)N([C@@H](C)CO)C[C@H]1C | nt | -12.2 | 2.2[16.7 µM] | 1.0 | -1.9
COc1ccc2c3c(n(C)c2c1)[C@H](CO)N(Cc1nccs1)CC31CN(C)C1 | nt | 2.7 | nt | nt | nt
C[C@H]1CN([C@@H](C)CO)C(=O)c2cc(C3=CCCC3)cnc2O[C@H]1CN(C)C(=O)C1CC1 | nt | nt | -2.8[16.7 µM] | nt | nt
C[C@H](CO)N1C[C@H](C)[C@H](CN(C)C(=O)C2CCCCC2)OCCCC[C@H](C)Oc2ccc(NC(=O)c3ccccc3)cc2C1=O | nt | -1.4 | -7.9[16.7 µM] | 1.4 | 2.8
O=C(NCCCN1CCOCC1)c1cc(-c2ccc(F)cc2)on1 | -4.4 | nt | 1.6 | nt | nt
COC(=O)Cc1c(C)c2ccc(O)c(CNCc3ccc(OC)c(OC)c3)c2oc1=O | 2.8 | 2.2 | -3.0 | 97.0* | 2.1
CC(=O)N(C)C[C@@H]1Oc2cc(-c3ccccc3F)ccc2S(=O)(=O)N([C@@H](C)CO)C[C@@H]1C | nt | -2.4 | -1.0[16.7 µM] | 0.1 | 4.3
CSc1cccc(NS(=O)(=O)c2ccccc2)c1 | 0.4 | nt | -35.5 | nt | nt
CCOc1ccc(N(C(=O)Cn2nnc3ccccc32)C(C(=O)NC(C)(C)CC)c2cccn2C)cc1 (stereo unspecified) | -4.0 | nt | -3.0 | nt | nt
Cc1noc(C)c1NC(=O)Nc1cccc2c1O[C@@H](CN(C)C(=O)Nc1ccc3c(c1)OCO3)[C@H](C)CN([C@@H](C)CO)C2=O | nt | 0.3 | 0.7[16.7 µM] | -0.6 | -7.2
COc1ccc(-c2ccc(C(=O)NCc3ccccc3)c3occc23)c(C)c1 | nt | 0.8 | 75.4 | 5.1 | 2.5
